# S100A4 MyoIIA – inhibitors of human S100A4 binding to myosin IIA peptide | P26447 | S100A4/TAMRA-MyoIIA peptide fluorescence polarization | inhibition, % at 10.7 µM | 360,000 tested, 0.14% active | AID 652163;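 active means mean inhibition of at least 70% across replicates, with every replicate also reaching that level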
# Target sequence (P26447 whole entry, looked up): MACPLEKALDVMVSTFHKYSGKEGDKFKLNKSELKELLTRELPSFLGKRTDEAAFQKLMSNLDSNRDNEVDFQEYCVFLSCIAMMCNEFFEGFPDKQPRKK
#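 Material: S100A4 monomer protein / Buffer or medium: 50 mM HEPES pH 7.2, 10 mM CaCl2, 100 mM KCl / Times: 5 min incubation before reading / Benchmarks: neutral control DMSO, positive control TFP / Reagent: labelled myosin peptide probe, 5 nM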
# E-selectin induc – E-selectin induction on HUVECs; P16581; HUVEC E-selectin immunofluorescence imaging; normalized: neutral wells 0, TNF-alpha wells 100; activation, % at 7.58 µM; 260,000 tested, 0.37% active; AID 686992;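 active means mean E-selectin-positive cell signal at least 10% of the positive control, reached in at least 60% of replicates, without over 20% cell loss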
#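 Assay system: HUVEC, human umbilical vein endothelial cells / Amount: 3,000 HUVEC/well / Controls: TNF-alpha positive control, DMSO neutral control / Compound dosing: single concentration / Medium: EGM-2 over gelatin coat / Evaluation: percent E-selectin-positive cells / Signal: immunofluorescence imaging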
# FGF22 binding – FGF22 (human) thermal shift binding | recombinant FGF22 thermal shift, SYPRO orange fluorescence; percent of sucrose octasulfate shift, DMSO zero | Q9HCT0 | 340,000 tested, 1.5% active | activity (Tm shift, normalised), % at 9.99 µM;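 active means mean Tm shift, scaled 0 neutral to 100 positive control, at about 1.3% or above, every replicate too, limit read from the data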
# Target sequence (Q9HCT0 whole entry, looked up): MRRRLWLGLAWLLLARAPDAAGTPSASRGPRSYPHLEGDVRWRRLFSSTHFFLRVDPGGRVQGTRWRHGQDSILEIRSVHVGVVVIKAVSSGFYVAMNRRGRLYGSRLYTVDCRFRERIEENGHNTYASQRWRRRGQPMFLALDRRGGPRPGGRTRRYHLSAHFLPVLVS
# miR122 inh – miR-122 inhibition in Huh7 cells | Huh7 miR-122 Renilla luciferase sensor, 48 h; neutral wells = 0, positive control = 100 | activation (reporter increase), % at 12.5 µM | 340,000 tested, 0.3% active;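 active means mean replicate activation score at least 90 and every replicate individually at or above 90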;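 further: higher luciferase means less miR-122 activity so hits act as miR-122 inhibitors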
# SIRT5 inh – inhibitors of human sirtuin-5 desuccinylase; AID 652115; Purified SirT5, succinyl-peptide AMC, trypsin-coupled fluorescence; Q9NXA8; 330,000 tested, 1.1% active; inhibition, % at 15 µM; in the data active means inhibition above about 15%
# Target sequence (Q9NXA8 whole entry, looked up): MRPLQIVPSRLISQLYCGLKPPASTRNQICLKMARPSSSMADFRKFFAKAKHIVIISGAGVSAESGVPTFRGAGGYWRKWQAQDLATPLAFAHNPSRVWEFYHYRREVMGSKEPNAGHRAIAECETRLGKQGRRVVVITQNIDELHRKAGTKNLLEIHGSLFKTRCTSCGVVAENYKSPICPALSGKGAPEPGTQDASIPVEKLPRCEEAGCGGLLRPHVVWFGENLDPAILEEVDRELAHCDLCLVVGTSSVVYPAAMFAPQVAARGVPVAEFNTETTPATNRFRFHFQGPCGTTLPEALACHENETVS
# Numbers without * were called inactive; x = no result shown; ! = a repeat was not active; [ ] = dose if it differs, or a comment. The list is not random: actives were taken first. Their share in the collection is about 2.5%.
SMILES,S100A4 MyoIIA,E-selectin induc,FGF22 binding,miR122 inh,SIRT5 inh
CCCNC(=O)N1C[C@H]2[C@@H](c3ccccc31)[C@H](CO)N2C(=O)NCCC,-2.0,-0.3,-0.8,-28.2[16.7 µM],-0.8
Nc1c(C(=O)NCCc2ccccc2)nnn1Cc1ccc(Br)cc1F,-0.1,0.0,43.5*,x,0.5
COc1ccc(S(=O)(=O)Nc2ccc3c(c2)C(=O)N([C@H](C)CO)C[C@@H](C)[C@H](CN(C)S(=O)(=O)c2ccc(Cl)cc2)OCCCC[C@H](C)O3)cc1,-7.0,0.2,22.7*,-0.4[16.7 µM],20.3*
C[C@@H]1CN([C@H](C)CO)C(=O)c2cc(NC(=O)CCC(F)(F)F)ccc2O[C@@H](C)CCCCO[C@@H]1CN(C)S(=O)(=O)c1cn(C)cn1,-25.0,-0.2,-0.3,7.2[16.7 µM],-0.2
COc1ccc(C(=O)C2CCCN(S(=O)(=O)C(C)C)C2)c(C)c1 (centres undefined),7.6,x,0.7,x,24.6*
COc1ccc(S(=O)(=O)Nc2ccc3c(c2)C(=O)N([C@H](C)CO)C[C@H](C)[C@@H](CN(C)S(=O)(=O)c2ccc(OC)cc2)OCCCC[C@@H](C)O3)cc1,x,-0.2,-0.2,-1.5[16.7 µM],x
C[C@@H]1CN([C@@H](C)CO)C(=O)c2cc(NC(=O)Cc3cn(C)c4ccccc34)ccc2O[C@@H]1CN(C)Cc1ccc(C(=O)Nc2ccccc2N)cc1,4.5,1.8,-0.2,13.2[16.7 µM],x
C[C@H](CO)N1C[C@H](C)[C@@H](CN(C)S(C)(=O)=O)Oc2ccc(NS(=O)(=O)c3ccc(F)cc3)cc2C1=O,x,x,x,4.8[16.7 µM],x
CCCC(=O)Nc1ccc2c(c1)C(=O)N(C)[C@@H]1CC[C@@H](CC(=O)OC)O[C@@H]1CO2,x,0.1,0.2,16.7[16.7 µM],x
Cc1cccc(S(=O)(=O)N(C)C[C@H]2OCc3ccccc3-c3c(n(C)c4ccccc34)C(=O)N([C@H](C)CO)C[C@H]2C)c1,7.1,-0.4,0.1,x,18.4*
Cc1ccccc1NC(=S)/C(=C(\[O-])c1cc(C)n(Cc2ccccc2Cl)c1C)[n+]1ccccc1,-3.6,x,43.0*,x,-9.0
C[C@@H]1CN([C@H](C)CO)S(=O)(=O)c2ccc(/C=C/c3ccccc3)cc2O[C@H]1CN(C)C(=O)CN1CCOCC1,-3.7,0.0,0.1,24.6[16.7 µM],3.9
O=C(/C=C/c1ccc(Br)o1)Nc1nccs1,0.7,x,44.0*,x,-1.7
C[C@@H]1CN([C@@H](C)CO)C(=O)Cc2cc(NC(=O)NC3CCCCC3)ccc2O[C@H]1CN(C)Cc1ccccc1,36.5,x,-0.2,-8.1[16.7 µM],2.2
C/C=C/c1cnc2c(c1)C(=O)N([C@H](C)CO)C[C@@H](C)[C@H](CN(C)C(=O)C1CCC1)O2,x,1.2,x,4.4[16.7 µM],x
COCC(=O)N1C[C@H]2[C@@H](c3ccccc31)[C@@H](CO)N2C(=O)Nc1ccccc1F,102.2*,-0.2,-0.4,25.0[16.7 µM],9.2
O=C(Nc1ccc2ccccc2c1)c1cccc([N+](=O)[O-])c1,-3.3,x,0.0,8.6,-6.2
O=S(=O)(Nc1cccc(-n2cnnn2)c1)c1cc(Br)ccc1Br,1.5,4.1,0.1,108.4*,-2.5
CCN1/C(=N\N)c2cccc3cccc1c23,22.3,36.6*,0.2,x,0.3
O=C(C1CC1)N1C[C@@H]2N[C@H](C1)C2c1ccc(-c2cccc(F)c2)cc1 (some centres undefined),x,0.2,-0.2,x,x
O=C(NC1=NCCS1)c1ccccc1OCc1ccccc1Cl,-1.8,x,43.9*,x,0.1
CCCOc1ccc(C(CC(=O)O)NC(=O)c2sc3ccccc3c2Cl)cc1 (centres undefined),4.6,x,43.1*,x,-2.5
Nc1ccc(C(=O)C(=O)c2ccc(N)cc2)cc1,-0.4,x,-0.2,1.6,3.4
Cc1cc(OCC(=O)Nc2cnn(CCCC(=O)O)c2)ccc1[N+](=O)[O-],-1.6,x,0.3,0.2,-1.0
C=CCC[C@@H](Cc1ccc(F)cc1)C(=O)OC[C@@H](NC(=O)[C@@H](CC=C)CC(=O)N[C@@H](CO)Cc1ccccc1)C(C)(C)C,-0.2,x,-0.6,-8.7,x
SMILES,S100A4 MyoIIA,E-selectin induc,FGF22 binding,miR122 inh,SIRT5 inh
C[C@H]1CN([C@@H](C)CO)C(=O)CCCn2nncc2CO[C@@H]1CN(C)C(=O)CCCN(C)C,-7.7,0.3,0.4,-3.5[16.7 µM],22.1*
CCc1cc2c(=O)c(-c3cnn(-c4ccccc4)c3)c(C)oc2cc1OCC(=O)Nc1cccc(C)c1,-4.6,x,0.1,x,26.5*
CC(=O)c1cn(Cc2ccccc2)c(=O)[nH]c1=O,6.1,1.6,43.4*,x,-5.0
COc1ccccc1OCC(=O)Nc1ccc(S(=O)(=O)N2CCN(C)CC2)cc1,2.5,333.2*,0.2,-1.2,5.8
CC(C)CCNC(=O)c1cn(C)c2ccc(S(=O)(=O)N3CCCC3)cc2c1=O,-1.7,36.8*,-0.1,x,-1.6
CCCn1c(SCC(=O)Nc2cc(C)on2)n[nH]c1=O,-4.2,-1.0,0.0,-2.5,-4.6
CN(C)c1ccc2c(c1)[C@H]1C[C@@H](CC(=O)NCc3ccc(Oc4ccccc4)cc3)O[C@@H](CO)[C@H]1O2,-3.7,-0.6,-1.1,2.9[16.7 µM],x
O=C(Nc1ccc(NC(=O)c2cccs2)cn1)c1ccccc1,3.9,x,43.2*,x,3.7
Cc1ccc(S(=O)(=O)N2CCOCC2)cc1NC(=O)CSc1nnc2n1CCCCC2,-2.6,x,-0.2,x,-0.5
CCOC(=O)c1c(CSc2ccccc2)n(C)c2cc(Br)c(O)c(CN(C)C)c12,-4.8,0.9,-0.3,7.5,3.9
CCNC(=O)C[C@H]1CC[C@H]2[C@H](COc3ccc(NC(=O)Nc4cccc(F)c4)cc3C(=O)N2C)O1,-7.0,0.0,-0.1,7.8[16.7 µM],-2.5
CNC(=S)N/N=C(\C)c1ccc(-n2ccnc2)cc1,x,x,x,45.2,x
CN(Cc1ccccc1)S(=O)(=O)c1cccc(C(=O)O)c1,10.5,x,0.2,x,31.0*
CCCn1c(N)c(N(CCOC)C(=O)/C=C/c2ccc(C(=O)OC)cc2)c(=O)[nH]c1=O,0.1,x,42.9*,-10.5,0.3
O=C1CN(C(=O)COc2cccc(F)c2)c2ccccc2N1,-4.3,x,0.1,x,18.2*
Cc1ccc(S(=O)(=O)Nc2ccc3c(c2)C(=O)N([C@@H](C)CO)C[C@H](C)[C@@H](CN(C)C(=O)Nc2cccc4ccccc24)OCCCC[C@H](C)O3)cc1,-2.7,0.2,-0.2,-3.6[16.7 µM],16.4*
CCCc1c(C(=O)N/N=C(\C)c2ccc(CC(C)C)cc2)nnn1-c1nonc1N,0.9,-0.3,43.6*,-0.6,x
COc1ccccc1NC(=O)N[C@H]1C=C[C@H](CC(=O)N2CCC(Cc3ccccc3)CC2)O[C@@H]1CO,103.5*,-0.6,-0.4,-7.9[16.7 µM],-35.2
Cc1cccc(NC(=O)Cn2c(=O)n(CC3CCCO3)c(=O)c3ccccc32)c1 (centres undefined),4.3,x,0.1,x,-1.1
COc1ccc(S(=O)(=O)Nc2ccc(C(F)(F)F)cc2)cc1OC,x,x,x,127.9*,x

# Assay outcomes from PubChem BioAssay.
